Bioassay records: PubChem, several laboratories
NTR1 ag: NTR1 (human) agonism; AID 493036; 330,000 compounds, 0.17% hits; P30989; activation, % at 20 µM; NTR1-U2OS beta-arrestin-GFP spot imaging, agonist mode;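 active = activation at or above 40% of the spot to cytoplasm intensity ratio, with at least 20 cells analyzed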;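 also: 0% = DMSO without peptide and 100% = 100 nM NTR1 peptide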
Target sequence (P30989 whole entry, looked up): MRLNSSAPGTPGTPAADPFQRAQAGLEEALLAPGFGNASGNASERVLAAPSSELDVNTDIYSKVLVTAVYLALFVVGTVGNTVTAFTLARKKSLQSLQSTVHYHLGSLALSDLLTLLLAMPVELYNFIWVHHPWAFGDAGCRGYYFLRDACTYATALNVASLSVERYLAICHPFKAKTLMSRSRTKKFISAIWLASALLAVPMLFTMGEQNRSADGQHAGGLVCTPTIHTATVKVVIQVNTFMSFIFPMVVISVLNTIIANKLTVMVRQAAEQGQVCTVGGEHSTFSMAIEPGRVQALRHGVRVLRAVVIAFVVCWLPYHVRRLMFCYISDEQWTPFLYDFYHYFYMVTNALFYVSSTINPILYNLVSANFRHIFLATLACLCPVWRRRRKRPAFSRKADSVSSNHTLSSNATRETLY
MC4R antag cAMP: human MC4R antagonism in cAMP assay; P32245; MC4R-expressing cells, MTII-stimulated cAMP, LANCE TR-FRET; inhibition, % at 6.5 µM; 360,000 compounds, 0.48% hits;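 active = inhibition above its plate's cutoff, the mean of tested wells on that plate plus 3 SD, cut at about 29% in these data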;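 also: 0% = Melanotan II alone and 100% = Melanotan II plus saturating MCL0020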
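Material – human MC4R-expressing U2OS cells · Repeats – no replicates · Detection – TR-FRET with Eu-cAMP and labeled anti-cAMP, 671 nm · Times – compound 30 min, challenge 1 h, detection 1 h · Compound – single nominal compound dose of 6.5 µM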
Granule exo inh: lytic granule exocytosis inhibition | TALL-104 LAMP-1 surface exposure, flow cytometry; cells stimulated with thapsigargin and PMA | 360,000 compounds, 0.66% hits | inhibition, % at 10 µM | AID 651702;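 active = inhibition above about 55%, limit read from the data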
MC4R ag barr: agonists of human melanocortin 4 receptor (MC4R) beta-arrestin; activation, % at 8.9 µM; U2OS MC4R beta-arrestin complementation, luminescence; percent of melanotan II response, DMSO zero; 360,000 compounds, 0.98% hits; AID 540308;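 active = activation above a per-plate cutoff, the mean activation of sample wells on that plate plus 3 SD, cut at about 8% in these data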
sPLA2-III inh: Blocks human group III sPLA2 activity; 370,000 compounds, 0.56% hits; Q9NZ20; AID 743126; inhibition, % at 12.2 µM; QFRET BODIPY PC-A2 liposome hydrolysis, fluorescence;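 active = inhibition above mean plus 3 SD of compounds lying within the high and low control bounds, cut at about 19% in these data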;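 also: 0% = median of test compound wells and 100% = no enzyme DMSO wells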
Bfl-1 A1 inh: inhibitors of the anti-apoptotic protein A1, read as caspase activation. 330,000 compounds, 0.066% hits. caspase activation, % (concentration not given with the values). MEF A1-2A-BIM cells, Caspase-Glo 3/7 luminescence, 3 h; percent of clofoctol response, vehicle zero;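 active = over half of replicate activation scores above 10%, or exactly half above 10 with the replicate mean above 10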
Numbers without * were called inactive; ? = inconclusive; nt = not tested or not shown. Shown are actives, neighbours in structure and some others; about 2.5% of the full set was active somewhere.

SMILES	NTR1 ag	MC4R antag cAMP	Granule exo inh	MC4R ag barr	sPLA2-III inh	Bfl-1 A1 inh
CCCCCCCCN1CCS(=O)(=O)N(Cc2ccc(Cl)cc2)C(C(=O)OC)C1 (stereo not given)	nt	nt	nt	nt	1.1	nt
O=C(CN1CCN(C(C(=O)Nc2ccc(Cl)cc2C(F)(F)F)c2ccccc2)CC1)NC1CC1 (stereo not given)	-1.3	18.2	10.8	1.1	7.0	-0.9
COc1ccccc1C(=O)NNC(=S)Nc1ccccc1	nt	12.7	-11.7	-3.2	7.8	nt
O=C(Nc1ccc(Cl)cc1)Nc1ccccc1C(=O)N1CCCC1	nt	nt	nt	nt	-5.2	nt
CCCC1CCC2(CCCN2CCOC(=S)Nc2ccccc2Br)CC1 (stereo not given)	nt	nt	nt	nt	8.2	nt
COC(=O)c1sc(N2C(=O)C(O)=C(C(=O)c3ccc(C)o3)C2c2ccco2)nc1C (stereo not given)	1.9	5.7	-3.9	-3.4	-4.3	0.9
O=C(Nc1ccncc1)c1cc(-c2cccc(Br)c2)nc2ccccc12	15.4	17.6	-1.7	21.6*	1.9	0.4
CN(Cc1ccccc1)S(=O)(=O)c1ccc(NC(=O)C2CCCCC2C(=O)O)cc1 (stereo not given)	1.1	2.7	4.4	-1.6	1.2	-0.2
O=C(Nc1cccc(-c2nc3cccnc3s2)c1)c1ccc(Cl)nc1	2.7	3.4	3.8	8.6*	0.1	-1.1
CCN(CC)c1ccc(/C=C2/SC(=O)N(C(C)C)C2=O)o1	nt	6.8	78.3*	-0.6	-12.4	nt
COC(=O)[C@]12C[C@H](CC(=O)NCC3CCCCC3)C(=O)N(CCc3ccc(OC)c(OC)c3)C1=C[C@H](COCc1ccccc1)O[C@@H]2C	nt	nt	nt	nt	-6.2	nt
N[C@H](C(=O)N[C@@H](Cc1ccccc1)C(=O)N1CCC2CCN(S(=O)(=O)c3ccccc3)CC21)c1ccccc1 (stereo not given in full)	nt	nt	nt	nt	14.7	nt
O=C(Cc1csc(Nc2nc(=S)[nH]c3ccccc23)n1)NCCCN1CCN(c2ccccc2F)CC1	8.4	9.3	84.4*	0.5	-16.0	1.2
c1ccc(Cn2c(-c3ccccc3)nc3nc4ccccc4nc32)cc1	1.6	-0.1	-1.8	9.3*	8.3	-1.1
CC(C)(C)OC(=O)CNC(=O)c1[nH]cnc1C(=O)Nc1ccc(CNC(=O)OC(C)(C)C)cc1	9.9	27.5	0.4	2.0	-4.5	?
O=C(NCc1cccs1)C1CCN(S(=O)(=O)c2cccc3ccccc23)CC1	nt	nt	nt	nt	-4.3	nt
CC1(C)CC[C@]2(C(=O)O)CC[C@]3(C)C(=CCC4[C@@]5(C)CC[C@H](O)C(C)(C)C5CC[C@]43C)C2C1 (stereo not given in full)	nt	3.1	55.7*	-1.4	2.4	?
O=C(c1ccc(F)cc1)n1ccc2ccc(-c3ccc4ccn(Cc5ccccc5)c4c3)cc21	nt	nt	nt	nt	4.7	nt
CC(C)(C)OC(=O)NCCCC[C@H](NC(=O)c1nc[nH]c1C(=O)NCC(=O)OCc1ccccc1)C(=O)OC(C)(C)C	16.1	5.8	-1.7	-0.8	-20.1	1.9
CN(C)c1cccc(NC(=O)c2ccco2)c1	-0.4	1.0	-2.4	-2.5	0.1	-0.6
CN(C)S(=O)(=O)c1ccc(NCC2COc3ccccc3O2)c([N+](=O)[O-])c1 (stereo not given)	14.4	15.4	0.7	-1.0	-2.3	-0.7
COC(=O)C1OC1c1cc([N+](=O)[O-])ccc1OC (stereo not given)	nt	0.0	2.4	2.3	-4.7	nt
COc1cc(/C=C(\C#N)c2nc3ccccc3[nH]2)cc(OC)c1O	nt	-1.2	-1.1	1.1	-14.2	-2.3
Oc1ccc(/C=N/n2c(COc3ccccc3)n[nH]c2=S)c(O)c1	0.7	4.4	5.9	-1.8	4.3	1.2
CC(C)C[C@H]1CN([C@@H](Cc2ccccc2)CN2CCC[C@H]2CN2C(=O)C(=O)NC[C@@H]2Cc2ccccc2)C(=O)C(=O)N1CC1CCCCCC1	nt	nt	nt	nt	11.9	nt
SMILES	NTR1 ag	MC4R antag cAMP	Granule exo inh	MC4R ag barr	sPLA2-III inh	Bfl-1 A1 inh
Cc1cccc(-n2ncc3c(N4CC(C)CC(C)C4)ncnc32)c1 (stereo not given)	2.8	-2.5	-2.7	8.4*	17.0	0.2
C=CCc1ccccc1OCC(O)CN1CCN(c2ccc(OC)cc2)CC1 (stereo not given)	2.7	22.2	-3.4	8.7*	1.8	-0.3
CC(/C=C1\SC(=Nc2cccnc2)NC1=O)=C\c1ccccc1	5.1	-9.9	57.0*	-1.3	-31.6	-0.4
COc1ccc(NC(=O)C2(C)CCN2Cc2ccccc2Cl)cc1OC (stereo not given)	nt	-2.6	3.1	0.8	3.0	nt
NC(=O)c1ncn([C@@H]2O[C@H](C(=O)N[C@H](Cc3ccccc3)C(=O)N3CCN(c4ccc(Cl)cn4)CC3)[C@@H](O)[C@H]2O)n1	nt	nt	nt	nt	-3.2	nt
COc1cc(/C=C/C(=O)CC(=O)/C=C/c2ccc(O)c(OC)c2)ccc1O	8.3	12.9	83.8*	8.1	-3.8	0.2
COc1ccc(OC)c(/C=N\NC(=O)c2ccc(-c3ccccc3)cc2)c1	-0.6	5.4	-7.9	-1.9	0.8	0.5
CCOC(=O)CS(=O)(=O)c1nc(-c2ccccc2)cc(C(F)(F)F)n1	1.6	13.1	29.9	-4.3	-18.1	8.7*
COC(=O)C[C@@H]1CC[C@@H]2[C@H](COc3ccc(NC(=O)c4ccc5c(c4)OCO5)cc3C(=O)N2C)O1	nt	nt	nt	nt	4.0	nt
Cn1c(=O)c(C(=O)NNC(=O)c2ccccc2Cl)c(O)c2ccccc21	-0.1	20.5	-15.3	4.3	16.7	0.2
CCCCCCCCCCCCCCCC[N+](C)(C)CCN(Cc1ccc(OC)cc1)c1ncccn1	17.6	42.9*	30.5	11.8*	nt	-1.0
COc1ccc(C(=O)C2(C(=O)NC3CCCC3)CC(c3ccccc3C(F)(F)F)=NO2)cc1 (stereo not given)	nt	nt	nt	nt	-1.8	nt
COC(=O)c1cc2c(c3c4cc(F)ccc4n(S(=O)(=O)c4ccc(C)cc4)c13)C(=O)N(Cc1ccc(C(F)(F)F)cc1)C2	nt	nt	nt	nt	-1.2	nt
CC(=O)O[C@H]1CC[C@@]2(C)C(CCC3C2CC[C@]2(C)OC(=O)CCC32)C1 (stereo not given in full)	1.1	-4.2	-4.9	-0.5	-1.7	0.7
Cc1cc(CNC(=O)Cn2nc(C)c([N+](=O)[O-])c2C)c2ccccc2n1	4.4	-9.1	57.6*	-1.2	-6.6	0.9
Cc1nc(S/C(=C/c2ccc(-c3ccc(Cl)cc3)o2)C(=O)O)n[nH]1	1.7	-2.2	69.3*	0.5	7.1	-0.4
COc1ccc2c(c1)c(N=NC(N)=S)c(O)n2CC(=O)c1ccccc1	0.6	-0.7	-10.9	12.2*	4.1	2.2
N#Cc1ccccc1Cn1cc(/C=C/[N+](=O)[O-])c2ccccc21	27.8	3.4	60.9*	-1.3	-0.7	0.5
CC(C)(C)OC(=O)NCc1ccc(NC(=O)c2nc[nH]c2C(=O)NCCNC(=O)c2[nH]cnc2C(=O)Nc2ccc(CNC(=O)OC(C)(C)C)cc2)cc1	3.8	16.3	62.4*	-0.7	nt	0.7
Cc1cc(NC(=O)CSc2nc3ccccc3c(=O)n2Cc2ccccc2)no1	4.8	5.5	0.9	8.5*	1.0	0.3
O=C(C#Cc1cccc([N+](=O)[O-])c1)c1ccccc1	10.3	26.2	70.0*	-3.5	nt	1.2
